From ChEMBL document CHEMBL1154735, “A strategy to minimize reactive metabolite formation: discovery of (S)-4-(1-cyclopropyl-2-methoxyethyl)-6-[6-(difluoromethoxy)-2,5-dimethylpyridin-3-ylamino]-5-oxo-4,5-dihydropyrazine-2-carbonitrile as a potent, orally bioavailable corticotropin-releasing factor-1 receptor antagonist” (J Med Chem, 2009)

Assays:
[1] = Fraction unbound in human serum after 3 to 7 hrs by equilibrium dialysis; assay type: ADME, cell-free
Method in brief: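 Human serum spiked with compound, equilibrium-dialysed against isotonic phosphate buffer for 3 or 7 h (depending on system) at 37 °C; both sides measured by LC/MS/MS, unbound fraction as buffer/serum concentration ratio.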

[2] = biological target: T1, Corticotropin-releasing factor receptor 1 (Homo sapiens) (UniProt P34998); test: (§1) Antagonist activity at CRF1 receptor in human Y79 cells assessed as inhibition of CRF-stimulated cAMP production after 30 mins by HTRF analysis; assay type: functional, cell-based
T1 sequence (whole entry): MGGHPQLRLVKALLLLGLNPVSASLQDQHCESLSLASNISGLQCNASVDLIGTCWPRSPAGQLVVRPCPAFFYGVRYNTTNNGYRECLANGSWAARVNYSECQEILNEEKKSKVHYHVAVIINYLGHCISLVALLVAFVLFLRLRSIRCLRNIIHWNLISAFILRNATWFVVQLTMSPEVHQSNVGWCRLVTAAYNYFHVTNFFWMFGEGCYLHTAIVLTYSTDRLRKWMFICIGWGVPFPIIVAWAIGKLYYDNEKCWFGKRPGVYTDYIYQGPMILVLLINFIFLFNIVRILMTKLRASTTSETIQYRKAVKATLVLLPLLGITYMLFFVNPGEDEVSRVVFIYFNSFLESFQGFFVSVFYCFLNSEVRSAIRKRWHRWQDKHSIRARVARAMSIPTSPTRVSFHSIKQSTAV

[3] = biological target: T2, Corticotropin-releasing factor receptor 1 (Homo sapiens, UniProt P34998); test: as §1; assay type: functional, cell-based
T2 sequence (P34998 whole entry): T1 sequence (whole entry)

Rattus norvegicus [4] = test: Ex vivo receptor occupancy of CRF1 receptor in Sprague-Dawley rat brain parietal assessed as inhibition of [125I]sauvagine binding at 0.56 mg/kg, po after 90 mins by autoradiography; assay type: functional; details: 1.5 h
Rattus norvegicus [5] = test: Anxiolytic activity in Sprague-Dawley rat assessed as decrease in exit latency at 1.8 mg/kg, po after 60 mins by defensive withdrawal test relative to control; assay type: functional; parameters: scale not given: the % may be the effect or the level left
Method in brief: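 Rats placed in a darkened chamber within an open illuminated field; time to emerge measured 60 min after oral dosing (0.56–3 mg/kg), n = 8; percent decrease in exit latency versus vehicle-treated animals, p < 0.05 significance.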

[6] = AUC in Beagle dog at 2 mg/kg, po dosed as […] after 0.25 to 24 hrs by LC/MS/MS analysis; assay type: ADME, organism-based, Canis lupus familiaris; parameters: time upper 24 hr, time lower 0.25 hr, dose 2 mg/kg, route oral; details: in vivo
[7] = Oral bioavailability in Beagle dog at 3 mg/kg, po dosed as aqueous suspension of Labrafil M 1944CS/DMAC/polysorbate 80, 85:10:5 (v/v) after 0.25 to 24 hrs by LC/MS/MS analysis; assay type: ADME, organism-based, Canis lupus familiaris; details: in vivo
Method in brief: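 Fasted male beagle dogs dosed orally at 1 mL/kg: 2 mg/kg as 0.2% polysorbate 80 in 0.5% methylcellulose suspension (n = 4) or 3 mg/kg in Labrafil M 1944CS/DMAC/polysorbate 80 85:10:5 (n = 2). Femoral vein blood 0.25–24 h; plasma by LC/MS/MS.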

fraction unbound [1]: 0.035
inhibition [2]: Dose-dependent effect
IC50 [3]: 1.9 nM
AUC [6]: 7.6 µM·h
bioavailability [7]: 70%
SMILES: COC[C@H](C1CC1)n1cc(C#N)nc(Nc2cc(C)c(OC(F)F)nc2C)c1=O
inhibition in vivo at 0.56 mg/kg (Rattus norvegicus [4]): 39%
Activity (Rattus norvegicus [5]): 60%
